# Data: ChEMBL document CHEMBL2311353, “Synthesis and antiproliferative activities of N-(naphthalen-2-yl)acetamide and N-(substituted phenyl)acetamide bearing quinolin-2(1H)-one and 3,4-dihydroquinolin-2(1H)-one derivatives” (Eur J Med Chem, 2013)
# How the values were obtained:
# [1] = test system: MKN-45; assay: Antiproliferative activity against human MKN45 cells after 72 hrs by MTT assay; format: functional, cell-based; conditions: MKN-45, 72 h
# Procedure, shortened: (§1)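 Log-phase cells were seeded, left overnight, then exposed to a range of compound concentrations for 72 h. MTT at 0.4 mg/mL in MEM was added for 2 h, and formazan was read at 570 nm. GI50 was taken from percent conversion relative to mock-treated controls.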
# [2] = Antiproliferative activity against human Hep3B cells after 72 hrs by MTT assay; format: functional, cell-based, Hep 3B2; procedure, shortened: as §1
# [3] = test system: A498; assay: Antiproliferative activity against human A498 cells after 72 hrs by MTT assay; format: functional, cell-based; conditions: A498, 72 h; procedure, shortened: as §1
# [4] = test system: NCI-H661; assay: Antiproliferative activity against human NCI-H661 cells after 72 hrs by MTT assay; format: functional, cell-based; conditions: NCI-H661, 72 h; procedure, shortened: as §1
# [5] = Antiproliferative activity against human NPC-TW01 cells after 72 hrs by MTT assay; format: functional, cell-based; conditions: NPC-TW01, 72 h; procedure, shortened: as §1
Compound,IC50 [1] [µM],IC50 [4] [µM],IC50 [2] [µM],IC50 [3] [µM],IC50 [5] [µM]
O=C(COc1ccc2c(c1)NC(=O)CC2)Nc1ccc(-c2ccccc2)cc1,32.4,15.4,8.1,12,2.9
COc1ccc(NC(=O)COc2ccc3c(c2)NC(=O)CC3)cc1,36.3,16.4,31.1,19.3,13.1
O=C(COc1ccc2c(c1)NC(=O)CC2)Nc1ccccc1,32.4,21.8,27.2,12,16

# The next lines start with results.
IC50 [1] [µM],IC50 [4] [µM],Compound,IC50 [2] [µM],IC50 [3] [µM],IC50 [5] [µM]
38.6,15.3,O=C(COc1ccc2c(c1)NC(=O)CC2)Nc1ccc(F)cc1,27,11.3,15.8
26.9,11.2,O=C(COc1ccc2c(c1)NC(=O)CC2)Nc1ccc2ccccc2c1,19.2,8.6,8.9
